SMILES strings stand for the structures. Activity calls are given as the source filed them. No cut-off for these calls is given here. *1 amine or outer side, *2 acyl side, *3 side chain or, on linkers, in order; H or OH if unused. Where a SMILES comes first, the peptide text is derived from it. [ ]: non-standard residue; d: D form. The star is where a group is joined. X4 = O=C(Nc1ccc(C(F)(F)F)cc1)c1cc(/C=N\OCC(=O)*)ccc1O; X2 = C/C(=N\OCC(=O)*)c1ccc(NC(=O)c2cc(Br)ccc2O)cc1; X1 = C/C(=N\OCC(=O)[*:2])c1ccc(N[*:1])cc1; Benzoyl(5-Br-2-OH) = O=C(c1cc(Br)ccc1O)*; Palmitoyl = CCCCCCCCCCCCCCCC(=O)*; Decanoyl = CCCCCCCCCC(=O)*; X3 = O=C(c1cc(Cl)ccc1O)*; Butyryl = CCCC(=O)*

This note sets out measurements from ChEMBL document CHEMBL5252539, “In vitro biological evaluation of new antimycobacterial salicylanilide-tuftsin conjugates” (Eur J Med Chem, 2017).

The test system of this test is Mycobacterium tuberculosis. The test is described as follows: Antimycobacterial activity against isoniazid and rifampicin resistant Mycobacterium tuberculosis A8 ATCC 35822 assessed as reduction in colony forming unit after 28 days by serial dilution method. The settings on record: time 28.0 day. In kind it is functional, organism-based. A digest of the protocol: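 After the 4-week MIC incubation in Sula semisynthetic medium (pH 6.5), growth inhibition confirmed by plating on Löwenstein-Jensen solid medium and counting colony forming units.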
Take `C/C(=N\OCC(=O)N[C@H](C(=O)O)[C@@H](C)O)c1ccc(NC(=O)c2cc(Br)ccc2O)cc1`: the outcome was Active. The entry for `C/C(=N\OCC(=O)NCC(=O)O)c1ccc(NC(=O)c2cc(Br)ccc2O)cc1` is “Active”; for `C/C(=N\OCC(=O)NCC(=O)N[C@@H](Cc1ccccc1)C(=O)N[C@@H](CC(C)C)C(=O)NCC(=O)N[C@H](C(=O)N[C@@H](CCCCN)C(=O)N1CCC[C@@H]1C(=O)N1CCC[C@H]1C(=O)N[C@H](CCCNC(=N)N)C(=O)O)[C@@H](C)O)c1ccc(NC(=O)c2cc(Br)ccc2O)cc1` it is “Active”; for `C/C(=N\OCC(=O)NCC(=O)N[C@@H](Cc1ccccc1)C(=O)N[C@@H](CC(C)C)C(=O)NCC(=O)N[C@H](C(=O)N[C@@H](CCCCN)C(=O)N1CCC[C@@H]1C(=O)N[C@H](CCCCN)C(=O)NCC(=O)N[C@@H](C(=O)N[C@H](CCCCN)C(=O)N1CCC[C@H]1C(=O)N[C@H](CCCCN)C(=O)NCC(=O)N[C@@H](C(=O)N[C@@H](CCCCN)C(=O)N1CCC[C@@H]1C(=O)N[C@H](CCCCN)C(=O)NCC(=O)N[C@@H](C(=O)N[C@H](CCCCN)C(=O)N1CCC[C@H]1C(=O)N[C@H](CCCCN)C(=O)NCC(N)=O)[C@H](C)O)[C@H](C)O)[C@H](C)O)[C@@H](C)O)c1ccc(NC(=O)c2cc(Br)ccc2O)cc1` it is “Active”. The entry for `C/C(=N\OCC(=O)NCC(=O)N[C@@H](Cc1ccccc1)C(=O)N[C@@H](CC(C)C)C(=O)NCC(=O)N[C@H](C(=O)N[C@@H](CCCCN)C(=O)N1CCC[C@@H]1C(=O)N[C@H](CCCNC(=N)N)C(=O)O)[C@@H](C)O)c1ccc(NC(=O)c2cc(Br)ccc2O)cc1` is “Active”; for `C/C(=N\OCC(=O)N[C@H](C(=O)N[C@@H](CCCCN)C(=O)N1CCC[C@H]1C(=O)N1CCC[C@@H]1C(=O)N[C@H](CCCNC(=N)N)C(=O)O)[C@@H](C)O)c1ccc(NC(=O)c2cc(Br)ccc2O)cc1` it is “Active”; for `C/C(=N\OCC(=O)NCCCC[C@H](NC(=O)[C@@H]1CCCN1C(=O)[C@H](CCCCN)NC(=O)[C@@H](NC(=O)CNC(=O)[C@H](CCCCNC(=O)CO/N=C(\C)c1ccc(NC(=O)c2cc(Br)ccc2O)cc1)NC(=O)[C@@H]1CCCN1C(=O)[C@H](CCCCN)NC(=O)[C@@H](NC(=O)[C@H](CCCNC(=N)N)NC(=O)[C@@H]1CCCN1C(=O)[C@H](CCCCN)NC(=O)[C@@H](N)[C@@H](C)O)[C@@H](C)O)[C@@H](C)O)C(=O)NCC(=O)O)c1ccc(NC(=O)c2cc(Br)ccc2O)cc1` (H-TKPRTKPK(X2)GTKPK(X2)G-OH) it is “Active”.

Consider `CCCCCCCCCCCCCCCC(=O)NCCCC[C@H](NC(=O)[C@@H]1CCCN1C(=O)[C@H](CCCCN)NC(=O)[C@@H](NC(=O)CO/N=C(\C)c1ccc(NC(=O)c2cc(Cl)ccc2O)cc1)[C@@H](C)O)C(=O)NCC(=O)N[C@H](C(=O)N[C@@H](CCCCN)C(=O)N1CCC[C@H]1C(=O)N[C@@H](CCCCN)C(=O)NCC(=O)N[C@H](C(=O)N[C@@H](CCCCN)C(=O)N1CCC[C@H]1C(=O)N[C@@H](CCCCN)C(=O)NCC(=O)N[C@H](C(=O)N[C@@H](CCCCN)C(=O)N1CCC[C@H]1C(=O)N[C@@H](CCCCN)C(=O)NCC(N)=O)[C@@H](C)O)[C@@H](C)O)[C@@H](C)O` (X3-[X1]TKPK(Palmitoyl)GTKPKGTKPKGTKPKG-NH2), for which the result was Active. The result for `C/C(=N\OCC(=O)N[C@H](C(=O)N[C@@H](CCCCN)C(=O)N1CCC[C@H]1C(=O)N[C@@H](CCCCN)C(=O)NCC(=O)N[C@H](C(=O)N[C@@H](CCCCN)C(=O)N1CCC[C@H]1C(=O)N[C@@H](CCCCN)C(=O)NCC(=O)N[C@H](C(=O)N[C@@H](CCCCN)C(=O)N1CCC[C@H]1C(=O)N[C@@H](CCCCN)C(=O)NCC(=O)N[C@H](C(=O)N[C@@H](CCCCN)C(=O)N1CCC[C@H]1C(=O)N[C@@H](CCCCN)C(=O)NCC(N)=O)[C@@H](C)O)[C@@H](C)O)[C@@H](C)O)[C@@H](C)O)c1ccc(NC(=O)c2cc(Cl)ccc2O)cc1` (X3-[X1]TKPKGTKPKGTKPKGTKPKG-NH2) reads “Active”. As to `C[C@@H](O)[C@H](NC(=O)CNC(=O)[C@H](CCCCN)NC(=O)[C@@H]1CCCN1C(=O)[C@H](CCCCN)NC(=O)[C@@H](NC(=O)CNC(=O)[C@H](CCCCN)NC(=O)[C@@H]1CCCN1C(=O)[C@H](CCCCN)NC(=O)[C@@H](NC(=O)CNC(=O)[C@H](CCCCN)NC(=O)[C@@H]1CCCN1C(=O)[C@H](CCCCN)NC(=O)[C@@H](NC(=O)CO/N=C\c1ccc(O)c(C(=O)Nc2ccc(C(F)(F)F)cc2)c1)[C@@H](C)O)[C@@H](C)O)[C@@H](C)O)C(=O)N[C@@H](CCCCN)C(=O)N1CCC[C@H]1C(=O)N[C@@H](CCCCN)C(=O)NCC(N)=O` (X4-TKPKGTKPKGTKPKGTKPKG-NH2), the outcome was Active.

Turning to `CCCC(=O)NCCCC[C@H](NC(=O)[C@@H]1CCCN1C(=O)[C@H](CCCCN)NC(=O)[C@@H](NC(=O)CO/N=C(\C)c1ccc(NC(=O)c2cc(Br)ccc2O)cc1)[C@@H](C)O)C(=O)NCC(=O)N[C@H](C(=O)N[C@@H](CCCCN)C(=O)N1CCC[C@H]1C(=O)N[C@@H](CCCCN)C(=O)NCC(=O)N[C@H](C(=O)N[C@@H](CCCCN)C(=O)N1CCC[C@H]1C(=O)N[C@@H](CCCCN)C(=O)NCC(=O)N[C@H](C(=O)N[C@@H](CCCCN)C(=O)N1CCC[C@H]1C(=O)N[C@@H](CCCCN)C(=O)NCC(N)=O)[C@@H](C)O)[C@@H](C)O)[C@@H](C)O` ({Benzoyl(5-Br-2-OH)}-[X1]TKPK(Butyryl)GTKPKGTKPKGTKPKG-NH2), the outcome was Active.

`CCCCCCCCCC(=O)NCCCC[C@H](NC(=O)[C@@H]1CCCN1C(=O)[C@H](CCCCN)NC(=O)[C@@H](NC(=O)CO/N=C(\C)c1ccc(NC(=O)c2cc(Br)ccc2O)cc1)[C@@H](C)O)C(=O)NCC(N)=O` ({Benzoyl(5-Br-2-OH)}-[X1]TKPK(Decanoyl)G-NH2): the result was Active. The result for `CCCCCCCCCC(=O)NCCCC[C@H](NC(=O)[C@@H]1CCCN1C(=O)[C@H](CCCCN)NC(=O)[C@@H](NC(=O)CO/N=C(\C)c1ccc(NC(=O)c2cc(Br)ccc2O)cc1)[C@@H](C)O)C(=O)NCC(=O)N[C@H](C(=O)N[C@@H](CCCCN)C(=O)N1CCC[C@H]1C(=O)N[C@@H](CCCCN)C(=O)NCC(=O)N[C@H](C(=O)N[C@@H](CCCCN)C(=O)N1CCC[C@H]1C(=O)N[C@@H](CCCCN)C(=O)NCC(=O)N[C@H](C(=O)N[C@@H](CCCCN)C(=O)N1CCC[C@H]1C(=O)N[C@@H](CCCCN)C(=O)NCC(N)=O)[C@@H](C)O)[C@@H](C)O)[C@@H](C)O` ({Benzoyl(5-Br-2-OH)}-[X1]TKPK(Decanoyl)GTKPKGTKPKGTKPKG-NH2) reads “Active”. The entry for `CCCCCCCCCCCCCCCC(=O)NCCCC[C@H](NC(=O)[C@@H]1CCCN1C(=O)[C@H](CCCCN)NC(=O)[C@@H](NC(=O)CO/N=C(\C)c1ccc(NC(=O)c2cc(Br)ccc2O)cc1)[C@@H](C)O)C(=O)NCC(N)=O` ({Benzoyl(5-Br-2-OH)}-[X1]TKPK(Palmitoyl)G-NH2) is “Active”; for `CCCCCCCCCCCCCCCC(=O)NCCCC[C@H](NC(=O)[C@@H]1CCCN1C(=O)[C@H](CCCCN)NC(=O)[C@@H](NC(=O)CO/N=C(\C)c1ccc(NC(=O)c2cc(Br)ccc2O)cc1)[C@@H](C)O)C(=O)NCC(=O)N[C@H](C(=O)N[C@@H](CCCCN)C(=O)N1CCC[C@H]1C(=O)N[C@@H](CCCCN)C(=O)NCC(=O)N[C@H](C(=O)N[C@@H](CCCCN)C(=O)N1CCC[C@H]1C(=O)N[C@@H](CCCCN)C(=O)NCC(=O)N[C@H](C(=O)N[C@@H](CCCCN)C(=O)N1CCC[C@H]1C(=O)N[C@@H](CCCCN)C(=O)NCC(N)=O)[C@@H](C)O)[C@@H](C)O)[C@@H](C)O` ({Benzoyl(5-Br-2-OH)}-[X1]TKPK(Palmitoyl)GTKPKGTKPKGTKPKG-NH2) it is “Active”; for `C/C(=N\OCC(=O)NCCCC[C@H](NC(=O)[C@@H]1CCCN1C(=O)[C@H](CCCCN)NC(=O)[C@@H](NC(=O)CO/N=C(\C)c1ccc(NC(=O)c2cc(Br)ccc2O)cc1)[C@@H](C)O)C(=O)NCC(=O)N[C@H](C(=O)N[C@@H](CCCCN)C(=O)N1CCC[C@H]1C(=O)N[C@@H](CCCCN)C(=O)NCC(=O)N[C@H](C(=O)N[C@@H](CCCCN)C(=O)N1CCC[C@H]1C(=O)N[C@@H](CCCCN)C(=O)NCC(=O)N[C@H](C(=O)N[C@@H](CCCCN)C(=O)N1CCC[C@H]1C(=O)N[C@@H](CCCCN)C(=O)NCC(N)=O)[C@@H](C)O)[C@@H](C)O)[C@@H](C)O)c1ccc(NC(=O)c2cc(Br)ccc2O)cc1` ({Benzoyl(5-Br-2-OH)}-[X1]TKPK(X2)GTKPKGTKPKGTKPKG-NH2) it is “Active”.

Take `C/C(=N\OCC(=O)N[C@H](C(=O)N[C@@H](CCCCN)C(=O)N1CCC[C@H]1C(=O)N[C@@H](CCCCN)C(=O)NCC(=O)N[C@H](C(=O)N[C@@H](CCCCN)C(=O)N1CCC[C@H]1C(=O)N[C@@H](CCCCN)C(=O)NCC(N)=O)[C@@H](C)O)[C@@H](C)O)c1ccc(NC(=O)c2cc(Br)ccc2O)cc1` ({Benzoyl(5-Br-2-OH)}-[X1]TKPKGTKPKG-NH2): the outcome was Active. The entry for `CCCCCCCCCCCCCCCC(=O)NCCCC[C@H](NC(=O)[C@@H]1CCCN1C(=O)[C@H](CCCCN)NC(=O)[C@@H](NC(=O)CNC(=O)[C@H](CCCCN)NC(=O)[C@@H]1CCCN1C(=O)[C@H](CCCCN)NC(=O)[C@@H](NC(=O)CNC(=O)[C@H](CCCCN)NC(=O)[C@@H]1CCCN1C(=O)[C@H](CCCCN)NC(=O)[C@@H](NC(=O)CO/N=C(\C)c1ccc(NC(=O)c2cc(Br)ccc2O)cc1)[C@@H](C)O)[C@@H](C)O)[C@@H](C)O)C(=O)NCC(=O)N[C@H](C(=O)N[C@@H](CCCCN)C(=O)N1CCC[C@H]1C(=O)N[C@@H](CCCCN)C(=O)NCC(N)=O)[C@@H](C)O` ({Benzoyl(5-Br-2-OH)}-[X1]TKPKGTKPKGTKPK(Palmitoyl)GTKPKG-NH2) is “Active”; for `C/C(=N\OCC(=O)N[C@H](C(=O)N[C@@H](CCCCN)C(=O)N1CCC[C@H]1C(=O)N[C@@H](CCCCN)C(=O)NCC(=O)N[C@H](C(=O)N[C@@H](CCCCN)C(=O)N1CCC[C@H]1C(=O)N[C@@H](CCCCN)C(=O)NCC(=O)N[C@H](C(=O)N[C@@H](CCCCN)C(=O)N1CCC[C@H]1C(=O)N[C@@H](CCCCN)C(=O)NCC(=O)N[C@H](C(=O)N[C@@H](CCCCN)C(=O)N1CCC[C@H]1C(=O)N[C@@H](CCCCN)C(=O)NCC(N)=O)[C@@H](C)O)[C@@H](C)O)[C@@H](C)O)[C@@H](C)O)c1ccc(NC(=O)c2cc(Br)ccc2O)cc1` ({Benzoyl(5-Br-2-OH)}-[X1]TKPKGTKPKGTKPKGTKPKG-NH2) it is “Active”.
